Legend:
[1] = melting temperature; fluorescence melt of hairpins on a sequencing array, two-state fit, raised by 9.35 °C to match UV melts; conditions: sodium 0.088 M
Method in brief: (§1)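 Library hairpins on a sequenced MiSeq flow cell carried annealed Cy3 and quencher oligos, and their Cy3 fluorescence was imaged in 50 mM Na-HEPES pH 8.0 with 25 mM NaCl, in 2.5 °C steps up to 60 °C. Signals were normalised to Cy3 before quenching and to control constructs. Melting temperature and folding enthalpy were obtained from bootstrapped two-state fits, combined by inverse-variance weighting across four replicates, and the fitted temperatures were then raised by 9.35 °C to match UV melts.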

[2] = folding enthalpy; higher = less favourable; fluorescence melt of hairpins on a sequencing array, two-state fit; conditions: sodium 0.088 M
Method in brief: as §1

Sequence	Tm [1] [°C]	folding enthalpy [2] [kcal/mol]
GATCTAAACTTAGATC ((((((....))))))	42.2	-37
GATCCCTATCGGGATC ((((((....))))))	60.2	-38
GATCGCGCGGGCGATC ((((((....))))))	67.2	-32.9
GCGGAATGCCGC ((((....))))	53	-24.3
GGATTGGGAAACCAACCC ((.((((....)))).))	41.2	-31.5
GTAATTCGAAAGAACTAC (((.(((....))).)))	30	-14.6
GATCGGGGACCGATC ((((((...))))))	66.8	-37.2
GGTAACGAAAGTTCCACC ((((((....)))..)))	33.3	-12.3
GATCTCTAACGAGATC ((((((....))))))	49.4	-33.4
GATACACGAAAGTGAATC (((.(((....))).)))	45.2	-22.1
GAGAGAGGAAACCCTCTC (((((.(....).)))))	42.5	-20.2
GGTGCCCGAAAGGGTACC (((.(((....))).)))	68.2	-33.4
GAACACGAAAGTGCTTC ((((((....))).)))	41.9	-20.2
GCGACTACTCGC ((((....))))	46.6	-23.2
GCACACGGAAACGTGCAC (..((((....))))..)	33.2	-9.99
GCCGACGAAAGTCTGGGC ((((((....)))..)))	54.6	-27.6
GATCTAAAAATAGATC ((((((....))))))	28.2	-10.6
GTTAACGGAAACGCTAAC ((((.((....)).))))	36.2	-28.1
GATCCGAGCCGGATC ((((((...))))))	56.3	-44.5
GCATGGCGAAAGCGATGC ((((.((....)).))))	64.2	-22
GCTGGGGCGAAAGCCAGC (((..(((....))))))	55.3	-16.8
GAACAGCGAAAGCTCTTC (((.(((....))).)))	34.3	-14.5
GAGTCGACGAAAGTCCTC (((..(((....))))))	26.6	-9.8

Sequence	Tm [1] [°C]	folding enthalpy [2] [kcal/mol]
GATCCCCGAGGGGATC ((((((....))))))	68.5	-37.2
GATGCACGAAAGTGTATC (((.(((....))).)))	54.2	-31.7
GCAGTCGAAAGACATGC ((((((....))).)))	51.5	-24.1
GTTTGCGGAAACGCAGAC ((.((((....)))).))	51.8	-24.6
GATCCCCTTCGGGATC ((((((....))))))	58.7	-39.9
GCGGTACGAAAGTACGC (((.(((....))))))	60.7	-26.4
GGTACACGAAAGTGAACC (((.(((....))).)))	53.9	-36.8
GCGTCTAGACGC ((((....))))	58.6	-31
GCCCTTGGAAACAAGGAC (.(((((....))))).)	40.1	-17.5
GATCGAGCAGTCGATC ((((((....))))))	54.3	-39.7
GGGAACCGAAAGGTCCC (((.(((....))))))	57.3	-20.9
GCCCTTACGAAAGTAGGC (((..(((....))))))	39.1	-20.6
AAGGAGAAATCCTT (((((....)))))	27.3	-8.61
GAGCCGGGAAACCAGCTC ((((.((....)).))))	48	-37.8
GACCGACGAAAGTCTGTC (((.(((....))).)))	48.7	-31.1
GAGAGCGAAAGCTAACTC ((((((....)))..)))	33	-12.7
GCGTGCGAAAGCATCGC ((((((....))).)))	67.2	-30.9
GATCTCCCCGGAGATC ((((((....))))))	57.6	-35.1
CGGTGTCGGAAACGACCG (((..(((....))))))	47.5	-11.9
GCGTACACGAAAGTGCGC (((..(((....))))))	52.8	-26.4
GCTAGCGAAAGCTGCAGC ((((((....)))..)))	46	-13.2
GACATACGAAAGTAGTC (((.(((....))))))	41.5	-22.2
GACGGAGGAAACTTCGTC ((((.((....)).))))	49.6	-42.1
